Test results: ChEMBL document CHEMBL1667809, “Synthesis and in vitro antibacterial activity of 7-(3-alkoxyimino-5-amino/methylaminopiperidin-1-yl)fluoroquinolone derivatives” (Bioorg Med Chem Lett, 2011)
≈ marks a conversion by molar mass, not a printed value.

Legend:
[1] = system: Staphylococcus epidermidis; assay: Antibacterial activity against methicillin-resistant Staphylococcus epidermidis 10-5 after 18 to 24 hrs by agar dilution method; assay type: functional
Procedure, shortened: (§1)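 Agar dilution on Petri dishes, each inoculated with 10⁴ cfu. Plates incubated at 35 °C for 18–24 h. MIC taken as the lowest test-compound concentration giving no visible growth on the plate. Reference drugs gemifloxacin, ciprofloxacin and levofloxacin run alongside for comparison.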

Pseudomonas aeruginosa [2] = assay: Antibacterial activity against Pseudomonas aeruginosa ATCC 27853 after 18 to 24 hrs by agar dilution method; assay type: functional
Procedure, shortened: (§2)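 Agar dilution on Petri dishes, each inoculated with 10⁴ cfu of the strain and incubated at 35 °C for 18–24 h. MIC read as the lowest compound concentration giving no visible growth on the plate.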

Streptococcus pneumoniae = assay: Antibacterial activity against Streptococcus pneumoniae 1001 after 18 to 24 hrs by agar dilution method; assay type: functional; procedure, shortened: as §2
Streptococcus pyogenes = assay: Antibacterial activity against Streptococcus hemolyticus 1002 after 18 to 24 hrs by agar dilution method; assay type: functional; procedure, shortened: as §2
Escherichia coli [3] = assay: Antibacterial activity against Escherichia coli ATCC 25922 after 18 to 24 hrs by agar dilution method; assay type: functional; procedure, shortened: as §2
Staphylococcus aureus [4] = assay: Antibacterial activity against methicillin-sensitive Staphylococcus aureus 10-04 after 18 to 24 hrs by agar dilution method; assay type: functional; procedure, shortened: as §2
Klebsiella pneumoniae = assay: Antibacterial activity against Klebsiella pneumoniae 10-1 after 18 to 24 hrs by agar dilution method; assay type: functional; procedure, shortened: as §2
Escherichia coli [5] = assay: Antibacterial activity against Escherichia coli 10-02 after 18 to 24 hrs by agar dilution method; assay type: functional; procedure, shortened: as §2
Staphylococcus aureus [6] = assay: Antibacterial activity against methicillin-resistant Staphylococcus aureus 10-05 after 18 to 24 hrs by agar dilution method; assay type: functional; procedure, shortened: as §1
[7] = Cytotoxicity against african green monkey Vero cells after 24 hrs; assay type: cell-based; settings: chlorocebus sabaeus
Procedure, shortened: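 Vero cells exposed to graded compound concentrations for 24 h, then viability assessed; CC₅₀ derived from the viability data.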

Staphylococcus aureus [8] = assay: Antibacterial activity against Staphylococcus aureus ATCC 25923 after 18 to 24 hrs by agar dilution method; assay type: functional; procedure, shortened: as §2
Pseudomonas aeruginosa [9] = assay: Antibacterial activity against Pseudomonas aeruginosa 10-1 after 18 to 24 hrs by agar dilution method; assay type: functional; procedure, shortened: as §2
[10] = system: Staphylococcus epidermidis; assay: Antibacterial activity against methicillin-sensitive Staphylococcus epidermidis 10-4 after 18 to 24 hrs by agar dilution method; assay type: functional; procedure, shortened: as §2
Staphylococcus aureus [11] = assay: Ratio of compound MIC to CPFX MIC for methicillin-sensitive Staphylococcus aureus 10-04; assay type: functional
[12] = system: Staphylococcus epidermidis; assay: Ratio of compound MIC to CPFX MIC for methicillin-resistant Staphylococcus epidermidis 10-5; assay type: functional
Staphylococcus aureus [13] = assay: Ratio of compound MIC to GMFX MIC for methicillin-sensitive Staphylococcus aureus 10-04; assay type: functional
Staphylococcus aureus [14] = assay: Ratio of compound MIC to LVFX MIC for methicillin-sensitive Staphylococcus aureus 10-04; assay type: functional
[15] = system: Staphylococcus epidermidis; assay: Ratio of compound MIC to LVFX MIC for methicillin-resistant Staphylococcus epidermidis 10-5; assay type: functional
[16] = system: Staphylococcus epidermidis; assay: Ratio of compound MIC to GMFX MIC for methicillin-resistant Staphylococcus epidermidis 10-5; assay type: functional

Structure (SMILES) | MIC [1] [µg/mL] | MIC (Pseudomonas aeruginosa [2]) [µg/mL] | MIC (Streptococcus pneumoniae) [µg/mL] | MIC (Streptococcus pyogenes) [µg/mL] | MIC (Escherichia coli [3]) [µg/mL] | MIC (Staphylococcus aureus [4]) [µg/mL] | MIC (Klebsiella pneumoniae) [µg/mL] | MIC (Escherichia coli [5]) [µg/mL] | MIC (Staphylococcus aureus [6]) [µg/mL] | CC50 at 24 h [7] [µM] | MIC (Staphylococcus aureus [8]) [µg/mL] | MIC (Pseudomonas aeruginosa [9]) [µg/mL] | MIC [10] [µg/mL] | Ratio (Staphylococcus aureus [11]) | Ratio [12] | Ratio (Staphylococcus aureus [13]) | Ratio (Staphylococcus aureus [14]) | Ratio [15] | Ratio [16]
CCO/N=C1\CC(N)CN(c2nc3c(cc2F)c(=O)c(C(=O)O)cn3C2CC2)C1 (stereo unspecified) | 8 (≈ 19.8 µM) | 128 (≈ 317 µM) | 4 (≈ 9.92 µM) | 128 (≈ 317 µM) | 0.25 (≈ 0.62 µM) | 2 (≈ 4.96 µM) | 128 (≈ 317 µM) | 0.5 (≈ 1.24 µM) | 16 (≈ 39.7 µM) | 967 | 4 (≈ 9.92 µM) | 128 (≈ 317 µM) | 4 (≈ 9.92 µM) |  |  |  |  |  | 
CO/N=C1\CC(N)CN(c2cc3c(cc2F)c(=O)c(C(=O)O)cn3C2CC2)C1 (stereo unspecified) | 16 (≈ 41.2 µM) | 2 (≈ 5.15 µM) | 4 (≈ 10.3 µM) | 128 (≈ 330 µM) | 0.25 (≈ 0.644 µM) | 4 (≈ 10.3 µM) | 64 (≈ 165 µM) | 0.25 (≈ 0.644 µM) | 64 (≈ 165 µM) | 593 | 0.5 (≈ 1.29 µM) | > 128 | 8 (≈ 20.6 µM) |  |  |  |  |  | 
CNC1C/C(=N\OC)CN(c2c(F)cc3c(=O)c(C(=O)O)cn(C4CC4)c3c2OC)C1 (stereo unspecified) | 4 (≈ 9.25 µM) | 64 (≈ 148 µM) | 0.5 (≈ 1.16 µM) | 8 (≈ 18.5 µM) | 0.25 (≈ 0.578 µM) | 0.5 (≈ 1.16 µM) | 128 (≈ 296 µM) | 0.25 (≈ 0.578 µM) | 2 (≈ 4.62 µM) | 1090 | 0.5 (≈ 1.16 µM) | 128 (≈ 296 µM) | 1 (≈ 2.31 µM) | 4 | 4 | 4 | 4 | 2 | 2
CO/N=C1\CC(N)CN(c2nc3c(cc2F)c(=O)c(C(=O)O)cn3C2CC2)C1 (stereo unspecified) | 16 (≈ 41.1 µM) | 128 (≈ 329 µM) | 4 (≈ 10.3 µM) | 128 (≈ 329 µM) | 0.25 (≈ 0.642 µM) | 8 (≈ 20.5 µM) | 128 (≈ 329 µM) | 0.25 (≈ 0.642 µM) | 128 (≈ 329 µM) | 822 | 4 (≈ 10.3 µM) | 128 (≈ 329 µM) | 2 (≈ 5.14 µM) |  |  |  |  |  | 
O=C(O)c1cn(C2CC2)c2cc(N3CCNCC3)c(F)cc2c1=O [CIPROFLOXACIN] | 16 (≈ 48.3 µM) | 32 (≈ 96.6 µM) | 0.03 (≈ 0.0905 µM) | 64 (≈ 193 µM) |  |  | 32 (≈ 96.6 µM) |  | 64 (≈ 193 µM) |  | 0.25 (≈ 0.754 µM) | 1 (≈ 3.02 µM) | 1 (≈ 3.02 µM) |  |  |  |  |  | 
CO/N=C1\CN(c2nc3c(cc2F)c(=O)c(C(=O)O)cn3C2CC2)CC1CN (stereo unspecified) [GEMIFLOXACIN] | 8 (≈ 20.5 µM) | 2 (≈ 5.14 µM) | 0.008 (≈ 0.0205 µM) | 8 (≈ 20.5 µM) | 0.015 (≈ 0.0385 µM) | 2 (≈ 5.14 µM) | 32 (≈ 82.2 µM) | 0.06 (≈ 0.154 µM) | 4 (≈ 10.3 µM) |  | 0.008 (≈ 0.0205 µM) | 1 (≈ 2.57 µM) | 0.25 (≈ 0.642 µM) |  |  |  |  |  | 
C[C@H]1COc2c(N3CCN(C)CC3)c(F)cc3c(=O)c(C(=O)O)cn1c23.C[C@H]1COc2c(N3CCN(C)CC3)c(F)cc3c(=O)c(C(=O)O)cn1c23.O [LEVOFLOXACIN] | 8 |  | 0.015 | 32 |  | 8 | 32 |  | 32 |  | 0.125 |  | 2 |  |  |  |  |  | 
CCn1cc(C(=O)O)c(=O)c2cc(F)c(N3C/C(=N/OC)CC(N)C3)c(F)c21 (stereo unspecified) | 16 (≈ 40.6 µM) | 8 (≈ 20.3 µM) | 0.5 (≈ 1.27 µM) | 128 (≈ 325 µM) | 0.25 (≈ 0.634 µM) | 0.25 (≈ 0.634 µM) | > 128 | 0.25 (≈ 0.634 µM) | 32 (≈ 81.1 µM) | 913 | 0.25 (≈ 0.634 µM) | > 128 | 16 (≈ 40.6 µM) | 4 |  |  | 4 |  | 
CO/N=C1\CC(N)CN(c2c(F)cc3c(=O)c(C(=O)O)cn4c3c2OC[C@@H]4C)C1 (stereo partly specified) | 8 (≈ 19.8 µM) | 8 (≈ 19.8 µM) | 0.5 (≈ 1.24 µM) | 64 (≈ 158 µM) | 0.25 (≈ 0.618 µM) | 2 (≈ 4.95 µM) | 64 (≈ 158 µM) | 0.5 (≈ 1.24 µM) | 128 (≈ 317 µM) | 1000 | 0.5 (≈ 1.24 µM) | 64 (≈ 158 µM) | 4 (≈ 9.89 µM) |  |  |  |  |  | 
CCO/N=C1\CC(NC)CN(c2c(F)cc3c(=O)c(C(=O)O)cn(C4CC4)c3c2F)C1 (stereo unspecified) | 2 (≈ 4.6 µM) | 128 (≈ 295 µM) | 1 (≈ 2.3 µM) | 128 (≈ 295 µM) | 0.25 (≈ 0.575 µM) | 0.25 (≈ 0.575 µM) | > 128 | 0.5 (≈ 1.15 µM) | 4 (≈ 9.21 µM) | 1010 | 0.5 (≈ 1.15 µM) | > 128 | 0.5 (≈ 1.15 µM) | 4 |  | 4 | 4 | 2 | 2
CCO/N=C1\CC(NC)CN(c2nc3c(cc2F)c(=O)c(C(=O)O)cn3C2CC2)C1 (stereo unspecified) | 16 (≈ 38.3 µM) | 128 (≈ 307 µM) | 4 (≈ 9.58 µM) | > 128 | 0.25 (≈ 0.599 µM) | 4 (≈ 9.58 µM) | > 128 | 0.25 (≈ 0.599 µM) | 8 (≈ 19.2 µM) | 731 | 2 (≈ 4.79 µM) | > 128 | 8 (≈ 19.2 µM) |  |  |  |  |  | 
CNC1C/C(=N\OC)CN(c2c(F)cc3c(=O)c(C(=O)O)cn(C4CC4)c3c2F)C1 (stereo unspecified) | 2 (≈ 4.76 µM) | 8 (≈ 19 µM) | 1 (≈ 2.38 µM) | 8 (≈ 19 µM) | 0.25 (≈ 0.595 µM) | 2 (≈ 4.76 µM) | 128 (≈ 304 µM) | 0.25 (≈ 0.595 µM) | 8 (≈ 19 µM) | 1020 | 0.25 (≈ 0.595 µM) | 128 (≈ 304 µM) | 2 (≈ 4.76 µM) |  |  |  |  | 2 | 2
CO/N=C1\CC(N)CN(c2c(F)cc3c(=O)c(C(=O)O)cn(C4CC4)c3c2OC(F)F)C1 (stereo unspecified) | 8 (≈ 17.6 µM) | 128 (≈ 282 µM) | 4 (≈ 8.8 µM) | > 128 | 0.25 (≈ 0.55 µM) | 8 (≈ 17.6 µM) | > 128 | 0.25 (≈ 0.55 µM) | 128 (≈ 282 µM) | 667 | 2 (≈ 4.4 µM) | > 128 | 2 (≈ 4.4 µM) |  |  |  |  |  | 
CNC1C/C(=N\OC)CN(c2nc3c(cc2F)c(=O)c(C(=O)O)cn3C2CC2)C1 (stereo unspecified) | 16 (≈ 39.7 µM) | 128 (≈ 317 µM) | 4 (≈ 9.92 µM) | > 128 | 0.25 (≈ 0.62 µM) | 4 (≈ 9.92 µM) | > 128 | 0.25 (≈ 0.62 µM) | 128 (≈ 317 µM) | 645 | 0.5 (≈ 1.24 µM) | > 128 | 2 (≈ 4.96 µM) |  |  |  |  |  | 
CO/N=C1\CC(N)CN(c2c(F)cc3c(=O)c(C(=O)O)cn(C4CC4)c3c2F)C1 (stereo unspecified) | 8 (≈ 19.7 µM) | 128 (≈ 315 µM) | 0.25 (≈ 0.615 µM) | 128 (≈ 315 µM) | 0.25 (≈ 0.615 µM) | 0.5 (≈ 1.23 µM) | 128 (≈ 315 µM) | 0.25 (≈ 0.615 µM) | 8 (≈ 19.7 µM) | 739 | 0.25 (≈ 0.615 µM) | 128 (≈ 315 µM) | 4 (≈ 9.84 µM) | 4 |  | 4 | 4 |  | 
CCO/N=C1\CC(N)CN(c2c(F)cc3c(=O)c(C(=O)O)cn(C4CC4)c3c2OC(F)F)C1 (stereo unspecified) | 1 (≈ 2.13 µM) | 128 (≈ 273 µM) | 1 (≈ 2.13 µM) | 128 (≈ 273 µM) | 0.25 (≈ 0.534 µM) | 0.25 (≈ 0.534 µM) | > 128 | 0.25 (≈ 0.534 µM) | 4 (≈ 8.54 µM) | 1520 | 0.5 (≈ 1.07 µM) | > 128 | 0.25 (≈ 0.534 µM) | 4 |  | 4 | 4 | 2 | 2
